# Test results published in ChEMBL document CHEMBL3817745, “Structure-Activity Relationship for the 4(3H)-Quinazolinone Antibacterials” (J Med Chem, 2016).
# Legend:
# [1] = system: Staphylococcus aureus; test: Antibacterial activity against methicillin-susceptible Staphylococcus aureus ATCC 29213 incubated for 16 to 20 hrs by microdilution method; assay type: functional
# [2] = system: Enterococcus faecium; test: Antibacterial activity against Enterococcus faecium NCTC 7171 incubated for 16 to 20 hrs by microdilution method; assay type: functional
# In short: (§1)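 CLSI broth microdilution. 2-fold serial dilutions were made in cation-adjusted Mueller–Hinton broth, with 5% lysed horse blood added for Streptococcus strains, in triplicate. Inoculum 5×10^5 CFU/mL. Plates incubated 36 °C for 16–20 h. MIC taken as the lowest concentration visibly inhibiting growth.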
# [3] = system: Klebsiella pneumoniae; test: Antibacterial activity against Klebsiella pneumoniae ATCC 700603 incubated for 16 to 20 hrs by microdilution method; assay type: functional; in short: as §1
# [4] = system: Acinetobacter baumannii; test: Antibacterial activity against Acinetobacter baumannii ATCC 17961 incubated for 16 to 20 hrs by microdilution method; assay type: functional; in short: as §1
# [5] = system: Pseudomonas aeruginosa; test: Antibacterial activity against Pseudomonas aeruginosa […] incubated for 16 to 20 hrs by microdilution method; assay type: functional; in short: as §1
# [6] = system: Escherichia coli; test: Antibacterial activity against Escherichia coli ATCC 25922 incubated for 16 to 20 hrs by microdilution method; assay type: functional; in short: as §1
# [7] = system: Klebsiella aerogenes; test: Antibacterial activity against Enterobacter aerogenes ATCC 35029 incubated for 16 to 20 hrs by microdilution method; assay type: functional; in short: as §1
# [8] = system: Mus musculus; test: AUC (0 to last) in ICR mouse peritonitis model infected with methicillin resistant Staphylococcus aureus ATCC 27660 at 10 mg/kg, iv administered as single dose measured up to 8 hrs by UPLC analysis; assay type: ADME, organism-based; parameters: dose 10 mg/kg, time 0 - last, route intravenous; settings: in vivo, 8 h
# In short: (§2)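 Fast PK: female ICR mice (n = 2 per time point) given single tail-vein iv injection at 5, 10 or 20 mg/kg in 25% DMSO/65% propylene glycol/10% water (2.5, 5 or 10 mg/mL); terminal cardiac blood at 5 min, 40 min, 2, 4, 8 h; plasma analysed by UPLC with internal standard calibration.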
# [9] = system: HepG2; test: Cytotoxicity against human HepG2 cells incubated for 16 hrs by XTT assay; assay type: cell-based; settings: HepG2, 16 h
# In short: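 HepG2 cells were tested with an XTT viability read-out, in triplicate. IC50 was obtained by nonlinear regression.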
# [10] = Hemolytic activity against human RBC at 64 ug/ml relative to control; assay type: ADME, cell-based, Erythrocyte; settings: erythrocyte
# In short: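 Hemolysis was measured at a fixed 64 μg/mL on a 10% red-cell suspension from heparinized human blood. Triton-X served as the positive control, and results are given as percent hemolysis.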
# [11] = system: Staphylococcus aureus; test: Antibacterial activity against vancomycin/methicillin-resistant Staphylococcus aureus VRS1 clinical isolate incubated for 16 to 20 hrs by microdilution method; assay type: functional
# [12] = system: Staphylococcus aureus; test: Antibacterial activity against vancomycin/methicillin-resistant Staphylococcus aureus VRS2 clinical isolate incubated for 16 to 20 hrs by microdilution method; assay type: functional
# [13] = system: Staphylococcus epidermidis; test: Antibacterial activity against Staphylococcus epidermidis ATCC 35547 incubated for 16 to 20 hrs by microdilution method; assay type: functional; in short: as §1
# [14] = system: Streptococcus oralis; test: Antibacterial activity against Streptococcus oralis ATCC 9811 incubated for 16 to 20 hrs by microdilution method; assay type: functional; in short: as §1
# [15] = system: Streptococcus pyogenes; test: Antibacterial activity against Streptococcus pyogenes ATCC 49399 incubated for 16 to 20 hrs by microdilution method; assay type: functional; in short: as §1
# [16] = system: Bacillus cereus; test: Antibacterial activity against Bacillus cereus ATCC 13061 incubated for 16 to 20 hrs by microdilution method; assay type: functional; in short: as §1
# [17] = system: Mus musculus; test: AUC (0 to last) in ICR mouse peritonitis model infected with methicillin resistant Staphylococcus aureus ATCC 27660 at 5 mg/kg, iv administered as single dose measured up to 8 hrs by UPLC analysis; assay type: ADME, organism-based; parameters: dose 5 mg/kg, route intravenous, time 0 - last; settings: in vivo; in short: as §2
# [18] = system: Staphylococcus aureus; test: Antibacterial activity against mecA-positive methicillin/oxacillin/tetracycline-resistant Staphylococcus aureus ATCC 27660 incubated for 16 to 20 hrs by microdilution method; assay type: functional
# [19] = system: Staphylococcus aureus; test: Antibacterial activity against mecA-positive multidrug resistant Staphylococcus aureus COL NRS100 incubated for 16 to 20 hrs by microdilution method; assay type: functional
# [20] = system: Staphylococcus aureus; test: Antibacterial activity against mecA-positive multidrug resistant Staphylococcus aureus NRS119 incubated for 16 to 20 hrs by microdilution method; assay type: functional
# [21] = system: Staphylococcus aureus; test: Antibacterial activity against mecA-positive multidrug resistant Staphylococcus aureus NRS120 incubated for 16 to 20 hrs by microdilution method; assay type: functional
# [22] = system: Staphylococcus haemolyticus; test: Antibacterial activity against Staphylococcus haemolyticus ATCC 29970 incubated for 16 to 20 hrs by microdilution method; assay type: functional
# [23] = system: Bacillus licheniformis; test: Antibacterial activity against Bacillus licheniformis ATCC 12759 incubated for 16 to 20 hrs by microdilution method; assay type: functional; in short: as §1
# [24] = system: Enterococcus faecalis; test: Antibacterial activity against methicillin-susceptible Enterococcus faecalis ATCC 29212 incubated for 16 to 20 hrs by microdilution method; assay type: functional; in short: as §1
# [25] = system: Enterococcus faecalis; test: Antibacterial activity against vancomycin-resistant Enterococcus faecalis 99 clinical isolate incubated for 16 to 20 hrs by microdilution method; assay type: functional
Compound,MIC [1],MIC [2],MIC [3],MIC [4],MIC [5],MIC [6],MIC [7],IC50 [9],Activity [10],also measured
O=c1c2ccccc2nc(CCc2ccccc2)n1-c1cccc(O)c1,0.06 µg/mL,≥ 8 µg/mL,≥ 16 µg/mL,≥ 16 µg/mL,≥ 16 µg/mL,≥ 16 µg/mL,≥ 16 µg/mL,,,
CS(=O)(=O)Nc1cccc(-n2c(/C=C/c3ccc(F)cc3)nc3ccccc3c2=O)c1,0.125 µg/mL,≥ 8 µg/mL,≥ 16 µg/mL,≥ 16 µg/mL,≥ 16 µg/mL,≥ 16 µg/mL,≥ 16 µg/mL,66 µg/mL,< 1%,AUClast [8]: 819 µg·min/mL
O=c1c2ccccc2nc(/C=C/c2ccc(Cl)cc2)n1-c1cccc(O)c1,0.125 µg/mL,≥ 8 µg/mL,≥ 16 µg/mL,≥ 16 µg/mL,≥ 16 µg/mL,≥ 16 µg/mL,≥ 16 µg/mL,,,
O=c1c2ccccc2nc(/C=C/c2ccccc2[N+](=O)[O-])n1-c1cccc(O)c1,128 µg/mL,≥ 8 µg/mL,≥ 16 µg/mL,≥ 16 µg/mL,≥ 16 µg/mL,≥ 16 µg/mL,≥ 16 µg/mL,,,
O=c1c2ccccc2nc(/C=C/c2ccc(C(F)(F)F)cc2)n1-c1cccc(O)c1,128 µg/mL,≥ 8 µg/mL,≥ 16 µg/mL,≥ 16 µg/mL,≥ 16 µg/mL,≥ 16 µg/mL,≥ 16 µg/mL,,,
CN[C@@H](CC(C)C)C(=O)N[C@H]1C(=O)N[C@@H](CC(N)=O)C(=O)N[C@H]2C(=O)N[C@H]3C(=O)N[C@H](C(=O)N[C@@H](C(=O)O)c4cc(O)cc(O)c4-c4cc3ccc4O)[C@H](O)c3ccc(c(Cl)c3)Oc3cc2cc(c3O[C@H]2O[C@@H](CO)[C@H](O)[C@@H](O)[C@@H]2O[C@@H]2C[C@@](C)(N)[C@@H](O)[C@@H](C)O2)Oc2ccc(cc2Cl)[C@H]1O,,,,,,,,,,MIC [11]: 512 µg/mL; MIC [12]: 64 µg/mL; MIC [13]: 16 µg/mL; MIC [14]: 0.5 µg/mL; MIC [15]: 0.5 µg/mL; MIC [16]: 1 µg/mL
CS(=O)(=O)Nc1cccc(-n2c(/C=C/c3ccc(C#N)cc3)nc3ccccc3c2=O)c1,0.004 µg/mL,> 128 µg/mL,≥ 16 µg/mL,≥ 16 µg/mL,≥ 16 µg/mL,≥ 16 µg/mL,≥ 16 µg/mL,33.4 µg/mL,< 1%,AUClast [17]: 31 µg·min/mL; MIC [18]: 0.25 µg/mL; MIC [19]: 0.5 µg/mL; MIC [20]: 0.5 µg/mL; MIC [21]: 0.25 µg/mL; MIC [11]: 0.5 µg/mL; MIC [12]: 0.125 µg/mL; MIC [13]: 0.125 µg/mL; MIC [22]: 0.125 µg/mL; MIC [14]: > 128 µg/mL; MIC [15]: > 128 µg/mL; MIC [16]: > 128 µg/mL; MIC [23]: > 128 µg/mL; MIC [24]: > 128 µg/mL; MIC [25]: 128 µg/mL
CC(=O)Nc1cccc(-n2c(/C=C/c3ccc(F)cc3)nc3ccccc3c2=O)c1,1 µg/mL,≥ 8 µg/mL,≥ 16 µg/mL,≥ 16 µg/mL,≥ 16 µg/mL,≥ 16 µg/mL,≥ 16 µg/mL,46.6 µg/mL,3.6%,AUClast [8]: 284 µg·min/mL
